This note sets out measurements from BindingDB's records for doi:10.1021/jm00019a014 (University of Ghent, 1995).

Each structure is given as a SMILES string. Some results are limits rather than exact numbers.

Assay [1] has as its target glyceraldehyde-3-phosphate dehydrogenase (glycosomal GAPDH per title). Description: TInhibition of glyceraldehyde-3-phosphate dehydrogenase in Leishmania mexicana. An outline of the steps:
(§1)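 Enzyme sources: human erythrocyte GAPDH, glycosomal GAPDH from T. brucei, and glycosomal GAPDH from L. mexicana. IC50 is the inhibitor concentration at which 50% of enzyme activity remains. Poorly soluble compounds were not tested above their solubility limit, and the remaining activity at that level was recorded instead.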

The target in assay [2] is glycosomal glyceraldehyde-3-phosphate dehydrogenase (GAPDH). Description: Inhibition of glyceraldehyde-3-phosphate dehydrogenase in Trypanosoma brucei. An outline of the steps:
as §1

The IC50 is the midpoint of a concentration-inhibition curve. Take `Nc1ncnc2c1ncn2C1OC(CO)C(O)C1NCc1ccccc1` (stereo unspecified) [5-(6-Amino-purin-9-yl)-4-benzylamino-2-hydroxymethyl-tetrahydro-furan-3-ol]: the IC50 in assay [1] and in assay [2] was > 10 mM each time.
With `CC(C)COC(=O)NC1C(O)C(CO)OC1n1cnc2c(N)ncnc21` (stereo unspecified) [[2-(6-Amino-purin-9-yl)-4-hydroxy-5-hydroxymethyl-tetrahydro-furan-3-yl]-carbamic acid isobutyl ester], the IC50 in assay [1] and in assay [2] was > 10 mM in each case.
`COc1cccc(C(=O)NC2C(O)C(CO)OC2n2cnc3c(N)nc(C)nc32)c1` (stereo unspecified) [N-[2-(6-Amino-2-methyl-purin-9-yl)-4-hydroxy-5-hydroxymethyl-tetrahydro-furan-3-yl]-3-methoxy-benzamide]: the concentration for half-maximal inhibition (IC50) in assay [1] and in assay [2] was > 10 mM throughout.
